The results in this text go back to PMC5237706 (Acta Pharmaceutica Sinica. B, 2016).

Structures are written as SMILES. Like-named read-outs stand apart in the source and are kept apart here.

Assay [1] deals with human hepatoma HepG2 cells. As to the kind of experiment: Antiproliferative activity, SRB assay, HepG2. The format is cell-based. Conditions: for TI 24 h / TI 48 h: TI=IC50 L02 normal cell/IC50 HepG2 cancer cell. Summed up: (§1)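 Cells seeded at 5×10^4/well and grown 24 h, then exposed to test compound (DMSO stock) for 24 h or 48 h. Processed by standard SRB method with absorbance at 540 nm. IC50 from log plot of percent of control vs concentration. HepG2 kept in RPMI 1640; L02 and WI38 in DMEM; all with 10% FBS, 1% penicillin–streptomycin, 37 °C, 5% CO2. TI = IC50 normal cells / IC50 HepG2.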
On the technique in general: Sulforhodamine B stains cellular protein and so reports cell mass.

For another assay, the system named is mitochondrial SOD. As to the kind of experiment: Mitochondrial SOD activity. The settings on record: 10 μmol/L, 15 and 30 min. It is filed as biochemical, rat. Summed up: (§2)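 Energized liver mitochondria from male Wistar rats incubated with test compound (10 μmol/L) for 15 or 30 min. Then sonicated in 5 s pulses for 5 cycles. SOD, GSH-Px and CAT activities measured with commercial kits per instructions. Mean±SEM of three independent experiments.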

A further assay concerns the target T1, CAT (Rattus norvegicus, UniProt P04762).
T1 sequence (P04762 1-527): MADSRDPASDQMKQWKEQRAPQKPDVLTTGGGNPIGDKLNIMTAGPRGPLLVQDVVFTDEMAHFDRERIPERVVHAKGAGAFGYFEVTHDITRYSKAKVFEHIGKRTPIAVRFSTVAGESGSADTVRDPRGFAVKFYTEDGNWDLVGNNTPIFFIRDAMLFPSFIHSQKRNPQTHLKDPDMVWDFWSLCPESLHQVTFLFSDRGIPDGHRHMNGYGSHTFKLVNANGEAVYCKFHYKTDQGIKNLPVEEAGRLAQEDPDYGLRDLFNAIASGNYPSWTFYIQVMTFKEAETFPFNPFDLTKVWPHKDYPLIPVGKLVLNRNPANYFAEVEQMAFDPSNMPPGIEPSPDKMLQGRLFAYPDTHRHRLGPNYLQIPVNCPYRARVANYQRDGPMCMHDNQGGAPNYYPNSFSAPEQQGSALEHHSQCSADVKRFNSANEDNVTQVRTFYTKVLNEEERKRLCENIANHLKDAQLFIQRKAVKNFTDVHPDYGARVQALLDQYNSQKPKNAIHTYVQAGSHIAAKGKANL
Description: Mitochondrial CAT activity. The settings on record: 10 μmol/L, 15 and 30 min. It is filed as biochemical. Summed up: as §2

Assay [2] deals with lipid peroxidation in the energized hepatic mitochondria. Description: Mitochondrial lipid peroxidation induced by FeCl2/ascorbate. The format is biochemical, rat. Conditions: for inhibition of lipid peroxidation at 6 μmol/L: Fig. 1B. The procedure, abridged: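 Rat liver mitochondria (1 mg/mL, standard medium pH 7.4) with test compound (6 μmol/L). Peroxidation started with FeCl2 20 μmol/L/ascorbate 100 μmol/L and run 30 min. TCA-TBA-HCl stock plus 0.02% BHT added, then heated 15 min in a hot-water bath, cooled and centrifuged. A532 read; MDA calculated with ε532=1.5×10^5 mol/(L·cm). Three independent experiments.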

A further assay deals with GSH-Px. Description: Mitochondrial GSH-Px activity. The format is biochemical, rat. The settings on record: 10 μmol/L, 15 and 30 min. Summed up:
as §2

The test system of assay [3] is H2O2 production in energized hepatic mitochondria. As to the kind of experiment: Mitochondrial H2O2 production. It is filed as biochemical, rat. The settings on record: DCFDA, Fig. 2B. Summed up: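 DCFDA (8 μmol/L) added to energized rat hepatic mitochondria (1 mg/mL) in standard medium (sucrose 250, HEPES 10, glutamate 10, malate 5 mmol/L; pH 7.4). Test compound added; incubated 15 or 30 min in the dark at 25 °C. Fluorescence ex 485/em 521 nm, expressed as percent of control. Mean±SEM, three independent experiments.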

Assay [4] has as its system diploid human WI38 fibroblasts. As to the kind of experiment: Antiproliferative activity, SRB assay, WI38. It is filed as cell-based. Summed up:
as §1

In a further assay the test system is human hepatic L02 cells. As to the kind of experiment: Antiproliferative activity, SRB assay, L02. It is filed as cell-based. The procedure, abridged: as §1
Assay [5] concerns cyt c release from energized mitochondria. As to the kind of experiment: Cyt c release from mitochondria. It is filed as biochemical, rat. Conditions: Fig. 7D.
The subject of assay [6] is energized hepatic mitochondria (mPTP opening). Description: Mitochondrial swelling. It is filed as biochemical, rat. Conditions: Fig. 5B; for induction of mitochondrial swelling at 10 μmol/L: 10 μmol/L alone. The procedure, abridged:
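Energized rat hepatic mitochondria (1 mg/mL) in sucrose/HEPES/glutamate/malate medium, pH 7.4. Swelling followed as apparent A540 change after adding test compound (concentration series; 10 μmol/L alone or with Ca2+ 0.1 μmol/L). CsA 1 μmol/L added to suspensions containing 20 μmol/L compound. […]; mean±SEM of three independent experiments.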

As usually defined, the IC50 is the midpoint of a concentration-inhibition curve. For `CCCC[P+](c1ccccc1)(c1ccccc1)c1ccccc1` [ButylTPP], the “TI 24 h” value in [1] was 4.76. The “TI 48 h” value in assay [1] turned out to be 5.58. Moreover, the IC50 in [1] (read-out: IC50 HepG2 24 h, HepG2, 24 h, SRB) was determined as 25.4 ± 1.02 µM; in assay [1] (read-out: IC50 HepG2 48 h, HepG2, 48 h, SRB) it was 12.8 ± 0.87 µM; in [4] (read-out: IC50 WI38 24 h, WI38, 24 h, SRB), 179 ± 3.73 µM; in assay [4] (read-out: IC50 WI38 48 h, WI38, 48 h, SRB) it was 88.5 ± 3.95 µM; in the assay on human hepatic L02 cells (read-out: IC50 L02 24 h, L02, 24 h, SRB), 121 ± 9.97 µM; in the assay on human hepatic L02 cells (read-out: IC50 L02 48 h, L02, 48 h, SRB) it was 71.4 ± 6.64 µM. Also, the “effect on SOD activity” value in the assay with mitochondrial SOD is reported as “did not alter”. Moreover, the “effect on CAT activity” value on CAT is recorded as “did not alter”. In addition, the “inhibition of lipid peroxidation at 6 μmol/L” value in assay [2] is recorded as “ineffective”. Moreover, the “effect on GSH-Px activity” value with GSH-Px is recorded as “did not alter”. In addition, the “effect on endogenous H2O2 levels at 10 μmol/L” value in [3] is given as “did not affect”. Besides, the “induction of cyt c release at 10 μmol/L” value in assay [5] is “had no effects”. Further, the “induction of mitochondrial swelling at 10 μmol/L” value in assay [6] is given as “triggered swelling”.
For `O=C(O)/C=C/c1ccc(O)c(O)c1` [CaA, caffeic acid], the half-maximal inhibitory concentration (IC50) worked out at 201 ± 3.88 µM in assay [1] (Homo sapiens, HepG2, 24 h, read-out: IC50 HepG2 24 h, HepG2, 24 h, SRB); 93 ± 1.35 µM in [1] (Homo sapiens, HepG2, 48 h, read-out: IC50 HepG2 48 h, HepG2, 48 h, SRB); 281 ± 9.47 µM in assay [4] (Homo sapiens, WI-38, 24 h, read-out: IC50 WI38 24 h); 198 ± 7.78 µM in assay [4] (Homo sapiens, WI-38, 48 h, read-out: IC50 WI38 48 h); 403 ± 18.9 µM with human hepatic L02 cells (Homo sapiens, L02, 24 h, read-out: IC50 L02 24 h); 156 ± 8.83 µM in the assay on human hepatic L02 cells (Homo sapiens, L02, 48 h, read-out: IC50 L02 48 h). Besides, in [1], the “TI 24 h” value is reported as 2.01. Also, in assay [1], the “TI 48 h” value is on record as 1.68. The “inhibition of lipid peroxidation at 6 μmol/L” value in assay [2] is on record as “ineffective”. Moreover, the “effect on lipid peroxidation, various concentrations” value in [2] (Fig. 1A) is reported as “no effect”. The “induction of cyt c release at 10 μmol/L” value in [5] was “had no effects”. The “mitochondrial swelling with Ca2+” value in assay [6] (10 μmol/L + 0.1 μmol/L Ca2+) is recorded as “failed to cause swelling”. Besides, the “induction of mitochondrial swelling at 10 μmol/L” value in [6] is “neither MitoCA nor CaA induced swelling”.
